# Measurements collected from several papers.
# Lines come from different studies, so protocols differ. pIC50: −log10 of the molar value.
# Cell line: NCI-H522
# Observed: cell growth or viability
SMILES,test,setting,quantity,value
COc1ccc(C(=O)/C=C/c2cccnc2)cc1S(N)(=O)=O,SRB,10 µM,inhibition,168%
O=C1Nc2ccccc2C1=NNc1nnc2n1N=C(c1ccccc1)CS2,SRB,10 µM,inhibition,57%
c1ccc2cc(Cn3cc[n+](Cc4ccc5ccccc5c4)c3)ccc2c1,SRB,,TGI,3110 nM
COc1ccc(C(=O)/C=C/c2cccc(Cl)c2Cl)cc1S(N)(=O)=O,SRB,10 µM,inhibition,156%
COc1cccc(Oc2ccccc2NC(=O)CNC(=O)c2cccc3ccccc23)c1,SRB,48 h,GI50,178 nM
CCCCc1n(Cc2ccc3ccccc3n2)cc[n+]1Cc1ccc2ccccc2n1,SRB,,TGI,4190 nM
COc1ccc(C(=O)/C=C/c2ccc3ccccc3c2)cc1S(N)(=O)=O,SRB,10 µM,inhibition,163%
CCc1n(Cc2ccc3ccccc3n2)cc[n+]1Cc1ccc2ccccc2n1,SRB,,TGI,1490 nM
O=C1NCCc2[nH]c(-c3ccncc3)cc21,,,pIC50,< 5.00
COc1ccc(-c2ccc(-c3ccc(C(=N)N)nc3)s2)cc1Cl,SRB,,GI50,2100 nM
COc1ccc(C(=O)/C=C/c2cccc3ccccc23)cc1S(N)(=O)=O,SRB,48 h,GI50,1600 nM
COc1cc(-c2ccc(-c3ccc(C(=N)N)nc3)s2)cc(OC)c1OC,SRB,,GI50,1800 nM
CCCc1n(Cc2ccc3ccccc3n2)cc[n+]1Cc1ccc2ccccc2n1,SRB,,TGI,4300 nM
S=C([S][Au-][P+](CCCCCC[P+]([Au-][S]C(=S)n1cccn1)(c1ccccc1)c1ccccc1)(c1ccccc1)c1ccccc1)n1cccn1,SRB,,GI50,1620 nM
